pIC50, pKi: −log10 of the molar value.
Experiments:
[1] = biological target: T1, Human immunodeficiency virus type 1 protease (Human immunodeficiency virus 1, UniProt Q72874); assay: Inhibition of HIV1 protease
Summary of the method: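 Protease activity read with fluorogenic substrate DABCYL-γ-Abu-Ser-Gln-Asn-Tyr-Pro-Ile-Val-Gln-EDANS in 100 mM sodium acetate, 1 mM EDTA, 1 M NaCl, pH 4.7, 30 °C. Substrate and inhibitor (DMSO, 3% v/v final) preincubated 3 min, then enzyme added (7.5 nM final). Fluorescence (ex 340, em 490 nm) followed 3 min. 8–10 inhibitor concentrations; IC50 fitted to %inhibition = 100[I]0/(IC50+[I]0).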

[2] = biological target: T1, Human immunodeficiency virus type 1 protease; assay: Inhibition of dimerization of HIV1 protease
Summary of the method: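 Zhang kinetic analysis using the same fluorogenic DABCYL/EDANS substrate assay (pH 4.7 acetate buffer, 30 °C, ex 340/em 490 nm). Initial substrate held constant; at least four protease concentrations (4.7–13.6 nM) tested at several inhibitor concentrations. Dimerization inhibition constant Kid derived from Zhang plots.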

[3] = biological target: Human immunodeficiency virus type 1 protease (Human immunodeficiency virus 1) (UniProt Q72874); assay: Inhibition of HIV1 protease at 5.7 uM
Summary of the method: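 Fluorogenic assay with DABCYL-γ-Abu-Ser-Gln-Asn-Tyr-Pro-Ile-Val-Gln-EDANS substrate, in 100 mM sodium acetate, 1 mM EDTA and 1 M NaCl at pH 4.7 and 30 °C, with 3% v/v DMSO final. Substrate and inhibitor were preincubated for 3 min. The reaction was started with HIV-1 protease (7.5 nM final). The fluorescence increase (ex 340/em 490 nm) was followed over 3 min and compared with a substrate-only blank to give % inhibition.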

Row | Compound | pIC50 [1] | pKi [2] | inhibition [3] | pKi [1]
1 | COC(=O)[C@H](CC(C)C)NC(=O)[C@@H](NC(=O)CCCOc1ccc2ccc(OCCCC(=O)N[C@H](C(=O)N[C@@H](CC(C)C)C(=O)N[C@H](C(=O)OC)C(C)C)C(C)C)cc2n1)[C@@H](C)O | 5.85 | 5.82 |  | 
2 | COC(=O)[C@@H](NC(=O)[C@H](CC(C)C)NC(=O)[C@@H](NC(=O)CCCOc1ccc2ccc(OCCCC(=O)N[C@H](C(=O)N[C@@H](CC(C)C)C(=O)N[C@H](C(=O)OC)C(C)C)C(C)C)nc2c1)C(C)C)C(C)C | 5.85 | 6.89 |  | 
3 | COC(=O)[C@@H](NC(=O)[C@H](CC(C)C)NC(=O)[C@@H](NC(=O)CCCOc1ccc2ccc(OCCCC(=O)N[C@@H](CCC(=O)O)C(=O)N[C@@H](CC(C)C)C(N)=O)nc2c1)C(C)C)C(C)C |  |  | 20% | 
4 | COC(=O)[C@@H](NC(=O)[C@H](CC(C)C)NC(=O)[C@@H](NC(=O)CCCOc1ccc2ccc(OCCCC(=O)N[C@@H](CCC(=O)O)C(=O)N[C@@H](CC(C)C)C(N)=O)cc2c1)C(C)C)C(C)C | 5.55 | 6.05 |  | 
5 | COC(=O)[C@@H](NC(=O)[C@H](CC(C)C)NC(=O)[C@@H](NC(=O)CCCOc1ccc2ccc(OCCCC(=O)N[C@@H](Cc3ccc(O)cc3)C(=O)N[C@@H](CCC(=O)OC(C)(C)C)C(=O)N[C@@H](CC(C)C)C(N)=O)cc2c1)C(C)C)C(C)C | 5.96 | 6.64 |  | 
6 | COC(=O)[C@H](CC(C)C)NC(=O)[C@@H](NC(=O)CCCOc1ccc2ccc(OCCCC(=O)N[C@H](C(=O)N[C@@H](CC(C)C)C(=O)N[C@H](C(=O)OC)C(C)C)C(C)C)cc2c1)[C@@H](C)O | 5.40 | 5.85 |  | 4.99
7 | CC[C@H](C)[C@H](NC(=O)CCCOc1ccc2ccc(OCCCC(=O)N[C@H](C(=O)N[C@@H](CC(C)C)C(=O)N[C@H](C(=O)OC)C(C)C)C(C)C)cc2c1)C(=O)N[C@H](C(N)=O)[C@@H](C)O | 5.37 | 5.82 |  | 5.21
8 | CC[C@H](C)[C@H](NC(=O)CCCOc1ccc2ccc(OCCCC(=O)N[C@H](C(=O)N[C@@H](CC(C)C)C(=O)N[C@H](C(=O)OC)C(C)C)C(C)C)cc2n1)C(=O)N[C@H](C(N)=O)[C@@H](C)O | 5.77 | 6.60 |  | 5.37
9 | COC(=O)[C@@H](NC(=O)[C@H](CC(C)C)NC(=O)[C@@H](NC(=O)CCCOc1ccc2ccc(OCCCC(=O)N[C@@H](CCC(=O)OC(C)(C)C)C(=O)N[C@@H](CC(C)C)C(N)=O)cc2c1)C(C)C)C(C)C | 5.96 | 6.38 |  | 
10 | COC(=O)[C@@H](NC(=O)[C@H](CC(C)C)NC(=O)[C@@H](NC(=O)CCCOc1ccc2ccc(OCCCC(=O)N[C@@H](CCC(=O)OC(C)(C)C)C(=O)N[C@@H](CC(C)C)C(N)=O)nc2c1)C(C)C)C(C)C | 5.74 | 6.28 |  | 
11 | CC[C@@H](C)[C@H](NC(=O)[C@@H](NC(=O)CCCOc1ccc2ccc(OCCCC(=O)N[C@H](C(=O)N[C@H](C(=O)N[C@H](C(=O)OC)C(C)C)[C@H](C)CC)[C@@H](C)O)nc2c1)[C@@H](C)O)C(=O)N[C@H](C(=O)OC)C(C)C |  | 5.72 | 45% | 
12 | COC(=O)[C@@H](NC(=O)[C@H](CC(C)C)NC(=O)[C@@H](NC(=O)CCCOc1ccc2ccc(OCCCC(=O)N[C@@H](Cc3ccc(O)cc3)C(=O)N[C@@H](CCC(=O)OC(C)(C)C)C(=O)N[C@@H](CC(C)C)C(N)=O)nc2c1)C(C)C)C(C)C | 6.00 | 6.39 |  | 
13 | CC[C@H](C)[C@H](NC(=O)[C@H](CCC(N)=O)NC(=O)CCCOc1ccc2ccc(OCCCC(=O)N[C@H](C(=O)N[C@@H](CC(C)C)C(=O)N[C@H](C(=O)OC)C(C)C)C(C)C)cc2c1)C(=O)N[C@H](C(N)=O)[C@@H](C)O | 5.55 | 5.64 |  | 
14 | COC(=O)[C@H](CC(N)=O)NC(=O)[C@H](CC(C)C)NC(=O)[C@@H](NC(=O)CCCOc1ccc2ccc(OCCCC(=O)N[C@H](C(=O)N[C@@H](CC(C)C)C(=O)N[C@H](C(=O)OC)C(C)C)C(C)C)cc2n1)[C@@H](C)O | 5.29 | 7.10 |  | 
15 | COC(=O)[C@@H](NC(=O)[C@H](CC(C)C)NC(=O)[C@@H](NC(=O)CCCOc1ccc2ccc(OCCCC(=O)N[C@H](C(=O)N[C@@H](CC(C)C)C(=O)N[C@H](C(=O)OC)C(C)C)C(C)C)cc2c1)C(C)C)C(C)C | 5.46 | 6.25 |  | 
16 | CC[C@H](C)[C@H](NC(=O)CCCOc1ccc2ccc(OCCCC(=O)N[C@H](C(=O)N[C@@H](CC(C)C)C(=O)N[C@H](C(=O)OC)C(C)C)C(C)C)cc2n1)C(=O)N[C@H](C(=O)N[C@@H](CC(C)C)C(=O)OC)[C@@H](C)O | 5.28 | 6.40 |  | 
17 | CC[C@H](C)[C@H](NC(=O)[C@H](CCC(N)=O)NC(=O)CCCOc1ccc2ccc(OCCCC(=O)N[C@H](C(=O)N[C@@H](CC(C)C)C(=O)N[C@H](C(=O)OC)C(C)C)C(C)C)cc2n1)C(=O)N[C@H](C(N)=O)[C@@H](C)O |  |  | 30% | 

From ChEMBL document CHEMBL1149261, “New constrained "molecular tongs" designed to dissociate HIV-1 protease dimer” (J Med Chem, 2004)
